Measurements from ChEMBL document CHEMBL5724801, “EUbOPEN Chemogenomics Library - Multiplex” (2024).
Values joined by “and” are separate entries in the source; they are usually repeats but may differ in a detail not shown here. Equal values may be shown once.

System: Fibroblast
Assay: Multiplex assay against human fibroblast
Type: toxicity, cell-based
In short: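 Cells were classed with CellPathfinder machine-learning gating, first as Hoechst high-intensity objects or normal cells, then (normal cells) as healthy, pyknosed or fragmented nuclei, and finally (pyknosed cells) as mitotic or apoptotic. Staining of live cells at seeding used Hoechst33342, BioTracker Green Microtubule Cytoskeleton Dye, MitoTracker Red and Annexin V Alexa Fluor 680, with imaging on a CQ1 microscope at 37°C and 5% CO2 after compound addition. Tubulin, mitochondrial-mass and membrane-permeability phenotypes are per cents of healthy-nucleus cells.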

[1] = 12 h, 1 µM, compound concentration 1 uM
[2] = 12 h, 10 µM, compound concentration 10 uM
[3] = 24 h, 1 µM, compound concentration 1 uM
[4] = 24 h, 10 µM, compound concentration 10 uM
[5] = 48 h, 1 µM, compound concentration 1 uM
[6] = 48 h, 10 µM, compound concentration 10 uM

Compound: CN(C)C(=O)Cn1cc(-c2ccc(-c3cncc4ccccc34)cc2)cn1
- Population Apoptotic (%) [1]: 47% and 32%
- Population Healthy Nuclei (%) [1]: 72% and 46%
- Population Hoechst High Intensity Objects (%) [1]: 0% and 5%
- Population Membrane Permeable-Phenotype (%) [1]: 0% and 5%
- Population Mitochondria Different-Phenotype (%) [1]: 5% and 2%
- Population Mitotic Cells (%) [1]: 52% and 67%
- Population Normal (%) [1]: 100% and 94%
- Population Pyknosed Nuclei (%) [1]: 16% and 20%
- Population Tubulin-Different-Phenotype (%) [1]: 31% and 54%
- Total Cell Count [1]: 139 and 161
- Population Apoptotic (%) [2]: 33%
- Population Healthy Nuclei (%) [2]: 69% and 42%
- Population Hoechst High Intensity Objects (%) [2]: 4% and 9%
- Population Mitochondria Different-Phenotype (%) [2]: 12% and 5%
- Population Mitotic Cells (%) [2]: 66%
- Population Normal (%) [2]: 95% and 90%
- Population Pyknosed Nuclei (%) [2]: 16%
- Population Tubulin-Different-Phenotype (%) [2]: 52% and 81%
- Total Cell Count [2]: 113 and 98
- Population Apoptotic (%) [3]: 47% and 48%
- Population Healthy Nuclei (%) [3]: 73% and 38%
- Population Hoechst High Intensity Objects (%) [3]: 5%
- Population Membrane Permeable-Phenotype (%) [3]: 0% and 7%
- Population Mitochondria Different-Phenotype (%) [3]: 3% and 5%
- Population Mitotic Cells (%) [3]: 52% and 51%
- Population Normal (%) [3]: 94%
- Population Pyknosed Nuclei (%) [3]: 14% and 20%
- Population Tubulin-Different-Phenotype (%) [3]: 37% and 61%
- Total Cell Count [3]: 137 and 156
- Population Apoptotic (%) [4]: 50% and 41%
- Population Fragmented Nuclei (%) [4]: 20% and 41%
- Population Healthy Nuclei (%) [4]: 62% and 43%
- Population Hoechst High Intensity Objects (%) [4]: 8% and 5%
- Population Membrane Permeable-Phenotype (%) [4]: 0% and 11%
- Population Mitochondria Different-Phenotype (%) [4]: 12% and 8%
- Population Mitotic Cells (%) [4]: 50% and 58%
- Population Normal (%) [4]: 91% and 94%
- Population Pyknosed Nuclei (%) [4]: 17% and 15%
- Population Tubulin-Different-Phenotype (%) [4]: 59% and 85%
- Total Cell Count [4]: 113 and 85
- Population Apoptotic (%) [5]: 76% and 44%
- Population Fragmented Nuclei (%) [5]: 21% and 36%
- Population Healthy Nuclei (%) [5]: 65% and 40%
- Population Hoechst High Intensity Objects (%) [5]: 6% and 7%
- Population Membrane Permeable-Phenotype (%) [5]: 3% and 5%
- Population Mitochondria Different-Phenotype (%) [5]: 8% and 7%
- Population Mitotic Cells (%) [5]: 23% and 55%
- Population Normal (%) [5]: 93% and 92%
- Population Pyknosed Nuclei (%) [5]: 12% and 22%
- Population Tubulin-Different-Phenotype (%) [5]: 57% and 77%
- Total Cell Count [5]: 144 and 141
- Population Fragmented Nuclei (%) [6]: 24% and 47%
- Population Healthy Nuclei (%) [6]: 54% and 44%
- Population Hoechst High Intensity Objects (%) [6]: 9% and 0%
- Population Membrane Permeable-Phenotype (%) [6]: 0% and 8%
- Population Mitochondria Different-Phenotype (%) [6]: 20% and 13%
- Population Normal (%) [6]: 90% and 99%
- Population Pyknosed Nuclei (%) [6]: 20% and 7%
- Population Tubulin-Different-Phenotype (%) [6]: 55% and 73%
- Total Cell Count [6]: 117 and 102
